{"source": "ChEMBL document CHEMBL2390884", "about": "“Design, synthesis and antiproliferative activity studies of novel 1,2,3-triazole-dithiocarbamate-urea hybrids” (Eur J Med Chem, 2013)", "key": {"[1]": {"tested_on": "MGC-803", "test": "Induction of apoptosis in human MGC803 cells assessed as nuclear fragmentation at 0.25 to 1 uM after 12 hrs by Hoechst 33258 staining-based fluorescence microscopy", "assay_type": "functional, cell-based", "how_it_was_run": "(§1)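 MGC-803 cells seeded at 8×10^3 cells/well, treated 12 h at 0, 0.25, 0.5 or 1.0 µmol/L; cells collected, fixed, stained 20 min with Hoechst 33258, washed with PBS; nuclear shrinkage, chromatin condensation, intense fluorescence and fragmentation scored by fluorescence microscopy.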"}, "[2]": {"tested_on": "MGC-803", "test": "Induction of apoptosis in human MGC803 cells assessed as late apoptotic cells at 1 uM after 12 hrs by AnnexinV-FITC/propidium iodide staining-based flow cytometry (reference value: 3.0 %)", "assay_type": "functional"}, "[3]": {"tested_on": "MGC-803", "test": "Induction of apoptosis in human MGC803 cells assessed as necrotic cells at 0.5 uM after 12 hrs by AnnexinV-FITC/propidium iodide staining-based flow cytometry (reference value: 2.4 %)", "assay_type": "functional"}, "[4]": {"tested_on": "MGC-803", "test": "Induction of apoptosis in human MGC803 cells after 12 hrs by AnnexinV-FITC/propidium iodide staining-based flow cytometry", "assay_type": "functional, cell-based"}, "[5]": {"tested_on": "MGC-803", "test": "Induction of apoptosis in human MGC803 cells assessed as viable cells at 0.5 uM after 12 hrs by AnnexinV-FITC/propidium iodide staining-based flow cytometry (reference value: 91.9 %)", "assay_type": "functional", "details": "MGC-803, 12 h, read-out: Activity"}, "[6]": {"tested_on": "MGC-803", "test": "Induction of apoptosis in human MGC803 cells assessed as late apoptotic cells at 0.5 uM after 12 hrs by AnnexinV-FITC/propidium iodide staining-based flow cytometry (reference value: 3.0 %)", "assay_type": "functional"}, "[7]": {"tested_on": "MGC-803", "test": "Induction of apoptosis in human MGC803 cells at 0.25 to 1 uM after 12 hrs by AnnexinV-FITC/propidium iodide staining-based flow cytometry (reference value: 2.8 %)", "assay_type": "functional"}, "[8]": {"tested_on": "MGC-803", "test": "Cytotoxicity against human MGC803 cells after 72 hrs by MTT assay", "assay_type": "functional, cell-based", "details": "MGC-803, 72 h"}, "[9]": {"tested_on": "MGC-803", "test": "Cell cycle arrest in human MGC803 cells assessed as reduction in S phase accumulation at 0.25 to 1 uM by propidium iodide staining-based flow cytometry", "assay_type": "functional", "details": "TDE = time-dependent effect", "how_it_was_run": "(§2)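 Exponentially growing MGC-803 cells (5×10^5) treated at 0, 0.25, 0.5 or 1.0 µmol/L for 12 or 24 h; cells collected, fixed in ice-cold 70% ethanol, treated with buffer containing RNAse A and 0.1% Triton X-100, stained with PI; DNA content analysed by flow cytometry to give percentages of cells in G1, S and G2/M phases.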"}, "[10]": {"tested_on": "HEK293", "test": "Cytotoxicity against human HEK293 cells up to 70 uM after 72 hrs by MTT assay", "assay_type": "cell-based", "details": "hek293, 72 h", "how_it_was_run": "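HEK293 cells seeded at 5×10^3 per well, grown 24 h at 37°C, then medium replaced with compound-containing medium over a concentration range; 72 h exposure; MTT (5 mg/mL stock) added for 4 h at 37°C, formazan dissolved in DMSO, absorbance read at 570 nm. Triplicate per concentration, experiment repeated three times.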"}, "[11]": {"tested_on": "MGC-803", "test": "Induction of apoptosis in human MGC803 cells assessed as late apoptotic cells at 0.25 uM after 12 hrs by AnnexinV-FITC/propidium iodide staining-based flow cytometry (reference value: 3.0 %)", "assay_type": "functional"}, "[12]": {"tested_on": "MGC-803", "test": "Cell cycle arrest in human MGC803 cells assessed as accumulation at G2/M phase at 1 uM after 24 hrs by propidium iodide staining-based flow cytometry", "assay_type": "functional", "how_it_was_run": "as §2"}, "[13]": {"tested_on": "MCF7", "test": "Cytotoxicity against human MCF7 cells after 72 hrs by MTT assay", "assay_type": "functional, cell-based", "details": "MCF7, 72 h"}, "[14]": {"tested_on": "MGC-803", "test": "Cell cycle arrest in human MGC803 cells assessed as accumulation at G0/G1 phase at 0.5 uM after 12 hrs by propidium iodide staining-based flow cytometry", "assay_type": "functional", "how_it_was_run": "as §2"}, "[15]": {"tested_on": "MGC-803", "test": "Induction of apoptosis in human MGC803 cells assessed as viable cells at 0.25 uM after 12 hrs by AnnexinV-FITC/propidium iodide staining-based flow cytometry (reference value: 91.9 %)", "assay_type": "functional", "details": "MGC-803, 12 h, read-out: Activity"}, "[16]": {"tested_on": "MGC-803", "test": "Cell cycle arrest in human MGC803 cells assessed as accumulation at G0/G1 phase at 0.5 uM after 24 hrs by propidium iodide staining-based flow cytometry", "assay_type": "functional", "how_it_was_run": "as §2"}, "[17]": {"tested_on": "MGC-803", "test": "Induction of apoptosis in human MGC803 cells assessed as chromatin condensation at 0.25 to 1 uM after 12 hrs by Hoechst 33258 staining-based fluorescence microscopy", "assay_type": "functional, cell-based", "how_it_was_run": "as §1"}, "[18]": {"tested_on": "MGC-803", "test": "Induction of apoptosis in human MGC803 cells assessed as necrotic cells at 1 uM after 12 hrs by AnnexinV-FITC/propidium iodide staining-based flow cytometry (reference value: 2.4 %)", "assay_type": "functional"}, "[19]": {"tested_on": "MGC-803", "test": "Induction of apoptosis in human MGC803 cells assessed as early apoptotic cells at 0.5 uM after 12 hrs by AnnexinV-FITC/propidium iodide staining-based flow cytometry (reference value: 2.8 %)", "assay_type": "functional"}, "[20]": {"tested_on": "MGC-803", "test": "Cell cycle arrest in human MGC803 cells assessed as accumulation at S phase at 0.25 uM after 24 hrs by propidium iodide staining-based flow cytometry", "assay_type": "functional", "how_it_was_run": "as §2"}, "[21]": {"tested_on": "MGC-803", "test": "Cell cycle arrest in human MGC803 cells assessed as reduction in G1 phase accumulation at 0.25 to 1 uM by propidium iodide staining-based flow cytometry", "assay_type": "functional", "details": "TDE = time-dependent effect", "how_it_was_run": "as §2"}, "[22]": {"tested_on": "MGC-803", "test": "Cell cycle arrest in human MGC803 cells assessed as accumulation at G0/G1 phase at 1 uM after 12 hrs by propidium iodide staining-based flow cytometry", "assay_type": "functional", "how_it_was_run": "as §2"}, "[23]": {"tested_on": "MGC-803", "test": "Cell cycle arrest in human MGC803 cells assessed as reduction in G1 phase accumulation after 12 to 24 hrs by propidium iodide staining-based flow cytometry", "assay_type": "functional", "how_it_was_run": "as §2"}, "[24]": {"tested_on": "MGC-803", "test": "Cell cycle arrest in human MGC803 cells assessed as accumulation at S phase at 0.5 uM after 24 hrs by propidium iodide staining-based flow cytometry", "assay_type": "functional", "how_it_was_run": "as §2"}, "[25]": {"tested_on": "MGC-803", "test": "Cell cycle arrest in human MGC803 cells assessed as accumulation at G2/M phase at 0.5 uM after 12 hrs by propidium iodide staining-based flow cytometry", "assay_type": "functional", "how_it_was_run": "as §2"}, "[26]": {"tested_on": "MGC-803", "test": "Cell cycle arrest in human MGC803 cells assessed as accumulation at G2/M phase at 0.25 uM after 12 hrs by propidium iodide staining-based flow cytometry", "assay_type": "functional", "how_it_was_run": "as §2"}, "[27]": {"tested_on": "MGC-803", "test": "Cell cycle arrest in human MGC803 cells assessed as accumulation at G2/M phase at 0.25 to 1 uM by propidium iodide staining-based flow cytometry", "assay_type": "functional", "details": "TDE = time-dependent effect", "how_it_was_run": "as §2"}, "[28]": {"tested_on": "MGC-803", "test": "Cell cycle arrest in human MGC803 cells assessed as accumulation at S phase at 1 uM after 12 hrs by propidium iodide staining-based flow cytometry", "assay_type": "functional", "how_it_was_run": "as §2"}, "[29]": {"tested_on": "MGC-803", "test": "Cell cycle arrest in human MGC803 cells assessed as accumulation at S phase at 0.5 uM after 12 hrs by propidium iodide staining-based flow cytometry", "assay_type": "functional", "how_it_was_run": "as §2"}, "[30]": {"tested_on": "SMMC-7721", "test": "Cytotoxicity against human SMMC7721 cells after 72 hrs by MTT assay", "assay_type": "functional, cell-based", "details": "SMMC-7721, 72 h"}, "[31]": {"tested_on": "MGC-803", "test": "Induction of apoptosis in human MGC803 cells assessed as necrotic cells at 0.25 uM after 12 hrs by AnnexinV-FITC/propidium iodide staining-based flow cytometry (reference value: 2.4 %)", "assay_type": "functional"}, "[32]": {"tested_on": "MGC-803", "test": "Cell cycle arrest in human MGC803 cells assessed as accumulation at G2/M phase at 0.25 uM after 24 hrs by propidium iodide staining-based flow cytometry", "assay_type": "functional", "how_it_was_run": "as §2"}, "[33]": {"tested_on": "MGC-803", "test": "Cell cycle arrest in human MGC803 cells assessed as accumulation at S phase at 1 uM after 24 hrs by propidium iodide staining-based flow cytometry", "assay_type": "functional", "how_it_was_run": "as §2"}}, "note": "Activity calls are given as the source filed them. No cut-off for these calls is given here."}
{"molecule": "CC(C)NC(=O)N1CCN(C(=S)SCc2cn(Cc3ccc(F)cc3)nn2)CC1", "values": [{"measurement": "Activity", "setting": "[1]", "result": "Active"}, {"measurement": "Activity", "setting": "[2]", "result": 2.4, "unit": "%"}, {"measurement": "Activity", "setting": "[3]", "result": 0.8, "unit": "%"}, {"measurement": "Activity", "setting": "[4]", "result": "Dose-dependent effect"}, {"measurement": "viability at 0.5 µM", "setting": "[5]", "result": 80.1, "unit": "%"}, {"measurement": "Activity", "setting": "[6]", "result": 1.8, "unit": "%"}, {"measurement": "Activity", "setting": "[7]", "result": 31.4, "unit": "%"}, {"measurement": "IC50", "setting": "[8]", "result": 760, "unit": "nM"}, {"measurement": "Activity", "setting": "[9]", "result": "tde"}, {"measurement": "Activity", "setting": "[10]", "result": "Non-toxic"}, {"measurement": "Activity", "setting": "[11]", "result": 2.2, "unit": "%"}, {"measurement": "Activity", "setting": "[12]", "result": 79.02, "unit": "%"}, {"measurement": "IC50", "setting": "[13]", "result": 1660, "unit": "nM"}, {"measurement": "Activity", "setting": "[14]", "result": 22.18, "unit": "%"}, {"measurement": "viability at 0.25 µM", "setting": "[15]", "result": 88.1, "unit": "%"}, {"measurement": "Activity", "setting": "[16]", "result": 4.91, "unit": "%"}, {"measurement": "Activity", "setting": "[17]", "result": "Active"}, {"measurement": "Activity", "setting": "[18]", "result": 1.2, "unit": "%"}, {"measurement": "Activity", "setting": "[19]", "result": 17.2, "unit": "%"}, {"measurement": "Activity", "setting": "[20]", "result": 25.21, "unit": "%"}, {"measurement": "Activity", "setting": "[21]", "result": "tde"}, {"measurement": "Activity", "setting": "[22]", "result": 3.62, "unit": "%"}, {"measurement": "Activity", "setting": "[23]", "result": "Dose-dependent effect"}, {"measurement": "Activity", "setting": "[24]", "result": 20.57, "unit": "%"}, {"measurement": "Activity", "setting": "[25]", "result": 46.86, "unit": "%"}, {"measurement": "Activity", "setting": "[26]", "result": 20.84, "unit": "%"}, {"measurement": "Activity", "setting": "[27]", "result": "tde"}, {"measurement": "Activity", "setting": "[28]", "result": 12.65, "unit": "%"}, {"measurement": "Activity", "setting": "[29]", "result": 32.65, "unit": "%"}, {"measurement": "IC50", "setting": "[30]", "result": 5970, "unit": "nM"}, {"measurement": "Activity", "setting": "[31]", "result": 0.5, "unit": "%"}, {"measurement": "Activity", "setting": "[32]", "result": 58.94, "unit": "%"}, {"measurement": "Activity", "setting": "[33]", "result": 15.91, "unit": "%"}]}
